Screening results from PubChem.
Compounds with a hit are over-represented: about 3.5% of the library has one in this group of screens.
RGS4 inh – human RGS4 inhibition; 310,000 tested, 0.45% active; B-score at 10 µM; HEK293 M3R/RGS4 inducible, Fluo-4 calcium flux; stronger effect = higher value; triggered by carbachol at its EC20; P49798;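 active = B-score, a plate-corrected calcium signal, over three deviations above library mean, with baseline fluorescence within five deviations of library mean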;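 also: RGS4 expression induced by doxycycline in cells with stable M3 receptor; B-score is computed from the integrated fluorescence ratio over baseline after carbachol; higher B-score means a larger calcium signal and so more RGS4 inhibition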
Target sequence (P49798 whole entry, looked up): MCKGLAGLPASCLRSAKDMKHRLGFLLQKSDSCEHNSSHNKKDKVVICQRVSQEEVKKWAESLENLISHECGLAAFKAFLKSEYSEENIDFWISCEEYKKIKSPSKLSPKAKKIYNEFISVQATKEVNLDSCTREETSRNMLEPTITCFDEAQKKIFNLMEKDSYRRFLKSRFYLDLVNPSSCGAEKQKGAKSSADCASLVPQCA
MrgX1 allo act – human MrgX1 positive allosteric modulation, primary screen; AID 588675; 310,000 tested, 0.63% active; MrgX1-HEK293, Fluo-4 calcium flux, FDSS; stronger effect = higher value; Q96LB2; B-score at 10 µM;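 active = plate-corrected calcium response at least 3 library SD above typical, normal starting fluorescence, not activating the receptor alone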;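 also: compound read alongside a low EC10 to EC30 dose of BAM8-22 agonist; peak minus trough fluorescence over baseline measured at the second addition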
Target sequence (Q96LB2 whole entry, looked up): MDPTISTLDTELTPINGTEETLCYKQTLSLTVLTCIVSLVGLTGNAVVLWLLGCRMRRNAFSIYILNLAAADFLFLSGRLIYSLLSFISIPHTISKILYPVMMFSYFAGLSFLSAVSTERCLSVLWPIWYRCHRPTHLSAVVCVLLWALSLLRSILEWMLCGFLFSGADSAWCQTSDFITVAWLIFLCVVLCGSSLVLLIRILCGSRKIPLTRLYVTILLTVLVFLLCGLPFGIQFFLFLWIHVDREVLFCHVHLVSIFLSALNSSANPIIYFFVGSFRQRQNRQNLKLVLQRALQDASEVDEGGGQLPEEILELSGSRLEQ
RGS4 pot – potentiators or activators of RGS4; HEK293 M3R/inducible RGS4, carbachol calcium flux Fluo4; stronger effect = lower value; 310,000 tested, 0.92% active; B-score at 10 µM;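 active = B-score of the integrated calcium signal more than 4 SD below the library mean, with starting fluorescence not abnormally high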;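 also: negative B-score means reduced calcium response which marks RGS4 activation or potentiation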
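Assay system: HEK293 FlpIn-TREx cells, stable M3R, doxycycline-inducible RGS4 / Probe or stimulus: carbachol, ECmax concentration / Times: overnight RGS4 induction, 30 min dye load 37 °C, 20 min compound RT / Signal: kinetic calcium fluorescence imaging with Fluo4-AM dye, 2 µM / Measure: Agonist-evoked peak-minus-minimum fluorescence over baseline, integrated ratio, B score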
MrgX1 ag – agonists of human MrgX1 receptor. AID 588627. Q96LB2. MrgX1-HEK293 cells, Fluo-4 calcium fluorescence, agonist mode; stronger effect = higher value. 310,000 tested, 0.44% active. B-score at 10 µM;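 active = calcium response B-score plate-corrected fluorescence ratio at least 3 library SD, with starting fluorescence B-score inside 5 SD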
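Material – MrgX1-expressing HEK293 cells · Input – 15,000 cells seeded per well · Dosing – compound as first of three additions · Times – overnight seeding, then 1 h dark dye loading · Measured by – kinetic Fluo-4 NW fluorescence of intracellular calcium · Read-out – B-scored fluorescence response ratio · Benchmarks – positive and negative control wells on each plate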
MrgX1 antag – blocks BAM8-22 activation of human MrgX1 receptor; 310,000 tested, 1.3% active; B-score at 10 µM; Q96LB2; MRGX1-HEK293 calcium flux, Fluo-4, BAM8-22 antagonism; stronger effect = lower value;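 active = calcium-response B-score plate-corrected more than 3 library SD below zero, starting fluorescence within 5 deviations, no agonist response on first addition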;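 also: peak minus trough fluorescence over baseline after final BAM8-22 challenge near maximal dose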
Hits are given with their value.

Screening COC(=O)c1c(C)[nH]c(C(=O)OC(C)C(=O)N2CCOCC2)c1C (centres undefined) returned RGS4 inh inactive, MrgX1 allo act inactive, RGS4 pot inactive, MrgX1 ag inactive and MrgX1 antag inactive.
Screening N=C1C(=O)OCC1c1ccccc1NC(=O)Nc1ccccc1 (centres undefined) returned RGS4 inh inactive, MrgX1 allo act inactive, RGS4 pot inactive, MrgX1 ag inactive and MrgX1 antag inactive.
Screening CCC1CCCCN1CCCNC(=O)c1cn(CC)c2ccc(S(=O)(=O)N3CCc4ccccc4C3)cc2c1=O (centres undefined) returned RGS4 inh inactive, MrgX1 allo act inactive, RGS4 pot -9, MrgX1 ag inactive and MrgX1 antag inactive.
Cc1sc(NC(=O)C2CCCCC2C(=O)O)c(C(N)=O)c1-c1ccccc1 (centres undefined) was read as RGS4 inh inactive, MrgX1 allo act inactive, RGS4 pot inactive, MrgX1 ag inactive and MrgX1 antag inactive.
For O=[N+]([O-])c1ccc(Sc2n[nH]c(-c3ccccc3)n2)nc1 the results were RGS4 inh inactive, MrgX1 allo act inactive, RGS4 pot inactive, MrgX1 ag inactive and MrgX1 antag inactive.
`CCOC(=O)C1CCN(C2=NC(=O)/C(=C/c3ccc(Cl)cc3)S2)CC1` gave RGS4 inh inactive, MrgX1 allo act inactive, RGS4 pot inactive, MrgX1 ag inactive and MrgX1 antag inactive.
`COc1ccc(/C=C/C(=O)N(Cc2cccs2)C2CCS(=O)(=O)C2)cc1` (centres undefined) gave RGS4 inh inactive, MrgX1 allo act inactive, RGS4 pot -7.5, MrgX1 ag inactive and MrgX1 antag inactive.
CC(=O)Nc1nc(C)c(-c2csc(Nc3cccc(C(C)=O)c3)n2)s1 was read as RGS4 inh inactive, MrgX1 allo act inactive, RGS4 pot -7.5, MrgX1 ag inactive and MrgX1 antag inactive.
CCOC(=O)c1ccc(Nc2nnc(C)c3ccccc23)cc1 was read as RGS4 inh inactive, MrgX1 allo act inactive, RGS4 pot inactive, MrgX1 ag inactive and MrgX1 antag inactive.
`O=C(CSc1nnc(-c2cccnc2)n1Cc1ccco1)N1c2ccccc2Sc2ccccc21` gave MrgX1 allo act inactive, MrgX1 ag inactive and MrgX1 antag -4.5.
For COC(=O)c1c(C)nc(C)c(C(=O)OC)c1-c1ccc(OC)c(OC)c1 the results were RGS4 inh inactive, MrgX1 allo act inactive, RGS4 pot inactive, MrgX1 ag inactive and MrgX1 antag inactive.
Cc1[nH]c2ccccc2c1C(=O)CSc1nc2cc(S(=O)(=O)N3CCCCC3)ccc2o1 was read as RGS4 inh inactive, MrgX1 allo act inactive, RGS4 pot inactive, MrgX1 ag inactive and MrgX1 antag inactive.
Screening Cc1ccc(-n2c3nc(=O)[nH]c(=O)c-3cc3cc([N+](=O)[O-])ccc32)cc1 returned RGS4 inh inactive, MrgX1 allo act inactive, RGS4 pot inactive, MrgX1 ag 53 and MrgX1 antag inactive.
Cc1ccc(C(=O)NC(=S)NNC(=O)COc2ccccc2C)cc1 was read as RGS4 inh inactive, MrgX1 allo act inactive, RGS4 pot -8.7, MrgX1 ag inactive and MrgX1 antag inactive.
For c1ccc(Cn2nnc3c(N4CCCC4)ncnc32)cc1 the results were RGS4 inh inactive, MrgX1 allo act inactive, RGS4 pot inactive, MrgX1 ag inactive and MrgX1 antag inactive.
`Nc1nc(-c2ccccc2)cc(C(F)(F)F)n1` gave RGS4 inh inactive, MrgX1 allo act inactive, RGS4 pot inactive, MrgX1 ag inactive and MrgX1 antag inactive.
For COc1ccc(C(=O)CN2C(=O)NC3(CCCc4ccccc43)C2=O)cc1 (centres undefined) the results were RGS4 inh inactive, MrgX1 allo act inactive, RGS4 pot -7.5, MrgX1 ag inactive and MrgX1 antag inactive.
Cc1cccc(/C=C/C(=O)c2cc(Br)ccc(=O)c2O)c1 was read as RGS4 inh inactive, MrgX1 allo act inactive, RGS4 pot inactive, MrgX1 ag inactive and MrgX1 antag inactive.
O=C(c1ccc(OC2CCN(CCCc3ccccc3)CC2)cc1)N1CCCC1 was read as RGS4 inh inactive, MrgX1 allo act inactive, RGS4 pot -7.4, MrgX1 ag inactive and MrgX1 antag inactive.
For CCc1ccc2nc3sc(C(=O)N4CCc5ccccc54)c(N)c3cc2c1 the results were RGS4 inh inactive, MrgX1 allo act inactive, RGS4 pot inactive, MrgX1 ag inactive and MrgX1 antag -7.7.
COC(=O)CCCCCCCCCCN1CCCCC1 was read as RGS4 inh inactive, MrgX1 allo act inactive, RGS4 pot -9.2, MrgX1 ag inactive and MrgX1 antag inactive.
COc1ccc(/C=C/C(=O)C(C)(C)C)cc1OC was read as RGS4 inh inactive, MrgX1 allo act inactive, RGS4 pot inactive, MrgX1 ag inactive and MrgX1 antag inactive.
Screening CCOc1ccc(C2C(C#N)=C(N)N3C(=C2C#N)Sc2ccccc23)cc1 (centres undefined) returned RGS4 inh inactive, MrgX1 allo act inactive, RGS4 pot inactive, MrgX1 ag inactive and MrgX1 antag -4.8.
For O=c1[nH]c(N/N=C/c2ccc(O)cc2)nc2ccccc12 the results were RGS4 inh inactive, MrgX1 allo act inactive, RGS4 pot inactive, MrgX1 ag inactive and MrgX1 antag inactive.
`CCCCN(C)CC(O)Cn1cc(/C=C/C(=O)c2ccc(C)cc2)c2ccccc21` (centres undefined) gave RGS4 inh inactive, MrgX1 allo act inactive, RGS4 pot inactive, MrgX1 ag inactive and MrgX1 antag -5.43.
`CC(C(=O)NCc1ccco1)c1ccc([N+](=O)[O-])cc1` (centres undefined) gave RGS4 inh inactive, MrgX1 allo act inactive, RGS4 pot inactive, MrgX1 ag inactive and MrgX1 antag -4.5.
`COCCNC(=O)c1cccc(OC2CCN(C(C)COc3ccccc3)CC2)c1` (centres undefined) gave RGS4 inh inactive, MrgX1 allo act inactive, RGS4 pot inactive, MrgX1 ag 32 and MrgX1 antag inactive.
For CC(/C=C1\SC(=S)N(c2ccc(C(=O)O)cc2)C1=O)=C\c1ccccc1 the results were RGS4 inh inactive, MrgX1 allo act inactive, RGS4 pot -8.4, MrgX1 ag inactive and MrgX1 antag -9.6.
Clc1nc2ccccc2cc1/C=N/Nc1nc2ccccc2[nH]1 was read as RGS4 inh inactive, MrgX1 allo act inactive, RGS4 pot inactive, MrgX1 ag inactive and MrgX1 antag inactive.
For CC1(C)N=C2C(=[N+]1[O-])CCC/C2=N\O the results were RGS4 inh inactive, MrgX1 allo act inactive, RGS4 pot inactive, MrgX1 ag inactive and MrgX1 antag inactive.
`Cc1cc(C=C2C(=O)c3ccccc3C2=O)c(C)n1-c1ccccc1` gave RGS4 inh inactive, MrgX1 allo act 8.5, RGS4 pot inactive, MrgX1 ag inactive and MrgX1 antag inactive.
CCOC(=O)N1CCC(N(C(=O)Nc2cccc(OC)c2)C(C)CC)CC1 (centres undefined) was read as RGS4 inh inactive, MrgX1 allo act inactive, RGS4 pot inactive, MrgX1 ag inactive and MrgX1 antag inactive.
